Test results as given in ChEMBL document CHEMBL4732101, “Novel quinolone-based potent and selective HDAC6 inhibitors: Synthesis, molecular modeling studies and biological investigation” (Eur J Med Chem, 2021).
Activity calls are given as the source filed them. No cut-off for these calls is given here.

Tests used:
[1] = tested on: U-937; experiment: Cytotoxicity against human U-937 cells assessed as reduction in cell viability measured after 48 hrs by MTT assay; assay type: functional, cell-based; conditions: U-937, 48 h
Method in brief: (§1)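 U937 cells grown in RPMI-1640 with 10% FBS, 2 mM L-glutamine and penicillin-streptomycin. 2.5×10^4 cells/well treated in triplicate at 50, 25, 10, 5 and 1 µM for 12, 24 or 48 h. MTT 0.5 mg/ml added for 3 h, plate centrifuged 5 min at 1200 rpm, crystals dissolved in isopropanol, A570 read. IC50 derived from the concentration series.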

[2] = Mutagenicity in Salmonella typhimurium TA98 at 5 to 230 uM measured after 90 mins in absence of rat liver S9 fraction by Ames test; assay type: toxicity; conditions: salmonella enterica subsp. enterica serovar typhimurium, 1.5 h, dose 5-230 µM
[3] = tested on: HCT-116; experiment: Cytotoxicity against human HCT-116 cells assessed as reduction in cell viability measured after 24 hrs by MTT assay; assay type: functional, cell-based; conditions: HCT-116, 24 h
Method in brief: (§2)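 HCT-116 cells grown in DMEM with 10% FBS, 2 mM L-glutamine and antibiotics. 2.5×10^4 cells/well treated in triplicate at 50, 25, 10, 5 and 1 µM for 12, 24 or 48 h. Then MTT 0.5 mg/ml for 3 h, supernatant removed, formazan dissolved in isopropanol, absorbance read at 570 nm. IC50 derived from the concentration series.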

[4] = molecular target: T1, Protein deacetylase HDAC6 (Homo sapiens) (UniProt Q9UBN7); experiment: Inhibition of HDAC6 in human HCT-116 cells assessed as increase in alpha-tubulin acetylation at 10 uM measured after 12 to 24 hrs by Western blot analysis relative to control; assay type: cell-based; conditions: time 12-24 hrs
T1 sequence (whole entry): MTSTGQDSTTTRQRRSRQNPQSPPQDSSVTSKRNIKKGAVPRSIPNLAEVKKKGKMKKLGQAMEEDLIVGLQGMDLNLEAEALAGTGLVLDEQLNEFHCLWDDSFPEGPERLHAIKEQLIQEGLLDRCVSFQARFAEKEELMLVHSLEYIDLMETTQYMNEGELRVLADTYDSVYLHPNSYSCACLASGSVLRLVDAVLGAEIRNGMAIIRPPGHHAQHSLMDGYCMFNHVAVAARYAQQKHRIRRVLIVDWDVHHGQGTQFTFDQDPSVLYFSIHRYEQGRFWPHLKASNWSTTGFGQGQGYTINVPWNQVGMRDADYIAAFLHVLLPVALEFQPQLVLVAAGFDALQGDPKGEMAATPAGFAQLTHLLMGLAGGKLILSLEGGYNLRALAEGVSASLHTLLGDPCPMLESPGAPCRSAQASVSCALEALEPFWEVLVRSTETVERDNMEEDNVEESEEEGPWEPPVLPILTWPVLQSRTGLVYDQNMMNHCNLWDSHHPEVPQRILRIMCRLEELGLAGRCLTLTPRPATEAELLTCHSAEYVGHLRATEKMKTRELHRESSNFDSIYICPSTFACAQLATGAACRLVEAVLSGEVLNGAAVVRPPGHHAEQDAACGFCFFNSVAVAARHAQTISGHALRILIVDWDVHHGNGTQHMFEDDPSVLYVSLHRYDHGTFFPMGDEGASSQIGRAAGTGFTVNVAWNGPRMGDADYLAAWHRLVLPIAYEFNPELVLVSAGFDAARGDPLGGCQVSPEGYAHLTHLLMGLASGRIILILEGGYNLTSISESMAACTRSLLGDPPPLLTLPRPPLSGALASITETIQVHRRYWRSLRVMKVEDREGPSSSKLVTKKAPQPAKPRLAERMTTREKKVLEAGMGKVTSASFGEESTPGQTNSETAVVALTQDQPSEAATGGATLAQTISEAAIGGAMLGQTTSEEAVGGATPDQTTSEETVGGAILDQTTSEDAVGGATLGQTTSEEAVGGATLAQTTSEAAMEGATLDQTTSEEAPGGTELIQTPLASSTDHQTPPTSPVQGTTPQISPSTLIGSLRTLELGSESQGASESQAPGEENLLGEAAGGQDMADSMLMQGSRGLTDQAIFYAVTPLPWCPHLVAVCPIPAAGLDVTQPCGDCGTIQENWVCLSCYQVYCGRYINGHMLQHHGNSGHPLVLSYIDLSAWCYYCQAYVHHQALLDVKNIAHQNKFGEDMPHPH
Method in brief: (§3)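 HCT-116 or U937 cells treated at 10 µM for 12 and 24 h. […] Western blot used 40 µg total protein or 5 µg acid-extracted histone. Blots probed for cleaved PARP, acetylated tubulin, H3K9/14ac and Hsp90(AcLys294), normalized to GAPDH or H4. Compared with control cells by one-way ANOVA and Dunnett's test.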

[5] = Cytotoxicity against human PBMC cells assessed as reduction in cell viability at 90 uM measured after 24 to 48 hrs by GUAVA easyCyte cytometric method; assay type: cell-based; conditions: time 24-48 hrs
Method in brief: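 PBMCs seeded at 1.5 x10^6/mL in complete medium and exposed to 15, 45 or 90 µM test compound, or DMSO vehicle, for 24 h and 48 h. Percentage of viable cells determined by flow cytometry with ViaCount reagent.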

[6] = tested on: U-937; experiment: Cytotoxicity against human U-937 cells assessed as reduction in cell proliferation at 50 uM measured after 48 hrs by MTT assay relative to control; assay type: functional; design: scale not given: the % may be the effect or the level left; method in brief: as §1
[7] = Inhibition of HDAC1/2/3/8 in human HCT-116 cells assessed as increase in H3K9/14 acetylation at 10 uM measured after 12 to 24 hrs by Western blot analysis relative to control; assay type: cell-based; conditions: hct-116, 10 µM, time 12-24 hrs; method in brief: as §3
[8] = Solubility of compound in pH 3 buffer at 250 uM measured after 24 hrs by HPLC/UV/DAD method; assay type: physicochemical; conditions: pH 3, 24 h
Method in brief: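 10 mM DMSO stock diluted to 250 µM (2.5% DMSO) in 50 mM acetic acid, pH 3.0, and shaken 24 h at 25 °C. For solubility, samples filtered, diluted 1:2, quantified by HPLC-UV at 254 nm against a standard. For stability, percent remaining taken as the 24 h peak area over the T0 peak area. Triplicate analyses averaged.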

[9] = molecular target: T1, Protein deacetylase HDAC6 (Homo sapiens); experiment: Inhibition of HDAC6 in human HCT-116 cells assessed as increase in Hsp90(AcLys294) acetylation at 10 uM measured after 12 to 24 hrs by Western blot analysis; assay type: cell-based; conditions: time 12-24 hrs; method in brief: as §3
[10] = tested on: NIH3T3; experiment: Cytotoxicity against mouse NIH/3T3 cells assessed as reduction in cell viability after 24 hrs by neutral red uptake assay; assay type: cell-based; conditions: NIH3T3, 24 h
Method in brief: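 NIH3T3 fibroblasts seeded at 5 x 10^4 per well and cultured 24 h at 37 °C, 5% CO2. DMSO-solubilized samples added at 8 to 160 µM for 24 h; medium as negative control. Neutral Red medium applied 3 h, dye desorbed in acetic acid/ethanol, absorbance read at 540 nm. Three experiments, six replicates per concentration; viability normalized to % control.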

[11] = tested on: HCT-116; experiment: Cytotoxicity against human HCT-116 cells assessed as reduction in cell viability measured after 48 hrs by MTT assay; assay type: functional, cell-based; conditions: HCT-116, 48 h; method in brief: as §2

fold change (FC) [4]: > 9 | fold change (FC) [7]: > 6 | solubility [8]: Soluble | inhibition [9]: Active
SMILES: CCN(CC)Cc1ccc(Cn2c(=O)c(OCc3ccc(C(=O)NO)cc3)c(-c3cccnc3)c3ccccc32)cc1
IC50 [1]: 45.5 µM | Activity [2]: Non-Toxic | IC50 [3]: 25.7 µM | Activity [5]: Toxic | Activity [6]: 60% | IC50 [10]: 90 µM | IC50 [11]: 8.4 µM
